One assay relates to NB-4. Kind of assay: Antiproliferative activity against human NB-4 cells assessed as reduction in cell viability incubated for 3 days by cell-titer glo assay. The note with it: NB-4, 72 h. Type of assay: functional, cell-based. Put shortly: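 Cells seeded in 96-well plates (RS4;11 5000 cells/well; HCT-116, Huh7, K562, NB4 2000 cells/well), dosed after 24 h with a range of compound concentrations for 3 days. Viability read by CellTiter-Glo luminescence; IC50 from curve fitting.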

Assay [1] addresses Ubiquitin carboxyl-terminal hydrolase 11 (Homo sapiens) (UniProt P51784). Nature of the assay: Inhibition of USP11 (unknown origin) at 20 uM.
Assay [2] relates to RS4-11. Nature of the assay: Induction of cell cycle arrest in human RS4-11 cells assessed as S phase at 1 uM incubated for 72 hrs by PI staining based flow cytometry analysis (reference value: 33.9 %). Type of assay: functional. Background: Flow cytometry measures light scatter and fluorescence of single cells or particles in a stream.
The test system of assay [3] is RS4-11. Nature of the assay: Induction of apoptosis in human RS4-11 cells assessed as necrotic cells at 1 uM incubated for 48 hrs by annexin V-FITC and PI staining based flow cytometry analysis (reference value: 0.53 %). Type of assay: functional.
Assay [4] deals with RS4-11. Kind of assay: Induction of apoptosis in human RS4-11 cells assessed as necrotic cells at 1 uM incubated for 24 hrs by annexin V-FITC and PI staining based flow cytometry analysis (reference value: 0.53 %). Type of assay: functional.
In assay [5] the test system is RS4-11. Kind of assay: Induction of cell cycle arrest in human RS4-11 cells assessed as G2/M phase at 1 uM incubated for 24 hrs by PI staining based flow cytometry analysis (reference value: 21.5 %). Type of assay: functional.
The next assay concerns LNCaP. Kind of assay: Antiproliferative activity against human LNCaP cells assessed as reduction in cell viability incubated for 6 days by cell-titer glo assay. Type of assay: functional, cell-based. The note with it: 144 h. The gist of the method:
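LNCaP seeded at 2500 cells/well in 96-well plates, treated 24 h later with a range of compound concentrations for 6 days. Viability by CellTiter-Glo; IC50 from curve fitting.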

The subject of assay [6] is RS4-11. Nature of the assay: Induction of cell cycle arrest in human RS4-11 cells assessed as G0/G1 phase at 1 uM incubated for 24 hrs by PI staining based flow cytometry analysis (reference value: 44.3 %). Type of assay: functional.
Assay [7] deals with RS4-11. Nature of the assay: Induction of apoptosis in human RS4-11 cells assessed as late apoptotic cells at 1 uM incubated for 72 hrs by annexin V-FITC and PI staining based flow cytometry analysis (reference value: 6.11 %). Type of assay: functional.

The structures appear in SMILES notation. Calls of active or inactive are those of the source. The rule behind the calls is not given here.

One may read the IC50 as the point on the concentration scale where inhibition reaches its midpoint.

Chain of Ubiquitin carboxyl-terminal hydrolase 11 (Homo sapiens) (P51784 whole entry): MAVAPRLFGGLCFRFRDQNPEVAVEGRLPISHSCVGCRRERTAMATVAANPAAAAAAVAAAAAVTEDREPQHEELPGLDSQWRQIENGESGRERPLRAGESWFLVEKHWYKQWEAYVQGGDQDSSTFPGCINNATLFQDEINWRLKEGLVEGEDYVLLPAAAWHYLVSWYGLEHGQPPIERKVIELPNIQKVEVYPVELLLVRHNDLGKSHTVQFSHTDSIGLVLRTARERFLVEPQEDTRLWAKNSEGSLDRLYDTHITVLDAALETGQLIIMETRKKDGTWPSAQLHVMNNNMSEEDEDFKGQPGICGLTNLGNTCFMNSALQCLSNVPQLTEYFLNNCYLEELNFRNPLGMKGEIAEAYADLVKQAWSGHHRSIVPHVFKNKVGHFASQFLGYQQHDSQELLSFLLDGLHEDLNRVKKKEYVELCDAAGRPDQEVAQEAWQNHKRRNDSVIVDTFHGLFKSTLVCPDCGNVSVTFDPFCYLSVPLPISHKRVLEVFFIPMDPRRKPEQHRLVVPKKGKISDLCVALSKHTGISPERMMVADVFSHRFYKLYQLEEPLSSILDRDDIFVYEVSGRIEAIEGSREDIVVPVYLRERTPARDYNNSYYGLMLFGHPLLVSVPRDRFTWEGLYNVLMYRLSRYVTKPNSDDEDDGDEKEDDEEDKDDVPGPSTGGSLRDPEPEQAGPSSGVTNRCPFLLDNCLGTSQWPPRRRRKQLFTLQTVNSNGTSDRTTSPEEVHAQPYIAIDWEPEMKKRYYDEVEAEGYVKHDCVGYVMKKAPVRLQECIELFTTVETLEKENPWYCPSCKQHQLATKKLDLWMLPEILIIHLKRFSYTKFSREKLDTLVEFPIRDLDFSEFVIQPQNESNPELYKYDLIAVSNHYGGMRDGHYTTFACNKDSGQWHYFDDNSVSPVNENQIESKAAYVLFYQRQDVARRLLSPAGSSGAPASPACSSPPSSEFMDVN

On to `COC(=O)c1ccc(CN2CCC(O)(Cn3cnc4c(-c5ccc(CN)cc5)n(C)nc4c3=O)CC2)c(Cl)c1.O=C(O)C(F)(F)F.O=C(O)C(F)(F)F`, for which the half-inhibitory concentration (IC50) stood at 5000 nM in the assay with NB-4 and 29.6 nM in the assay on LNCaP. In addition, the inhibition entry in assay [1] is “inactive”. The Activity is recorded as 33.4% in the assay on RS4-11 [2]; 0.54% with RS4-11 [3]; 0.46% with RS4-11 [4]; 20.6% in the assay with RS4-11 [5]; 43.7% with RS4-11 [6]; 39% in the assay with RS4-11 [7].

The values are drawn from ChEMBL document CHEMBL4680269, “N-benzylpiperidinol derivatives as novel USP7 inhibitors: Structure-activity relationships and X-ray crystallographic studies” (Eur J Med Chem, 2020).
